Reference: article PMC3304100 (Molecular Pharmaceutics, 2011)

Tests used:
hPepT1 = biological target: T1, hPepT1 (Homo sapiens, UniProt P46059); assay: Uptake in hPepT1 transfected vs non-transfected HeLa cells; type: cell-based; conditions: 1mM, pH 6.0, 45 min, 37°C, n=3
T1 sequence (P46059 1-708): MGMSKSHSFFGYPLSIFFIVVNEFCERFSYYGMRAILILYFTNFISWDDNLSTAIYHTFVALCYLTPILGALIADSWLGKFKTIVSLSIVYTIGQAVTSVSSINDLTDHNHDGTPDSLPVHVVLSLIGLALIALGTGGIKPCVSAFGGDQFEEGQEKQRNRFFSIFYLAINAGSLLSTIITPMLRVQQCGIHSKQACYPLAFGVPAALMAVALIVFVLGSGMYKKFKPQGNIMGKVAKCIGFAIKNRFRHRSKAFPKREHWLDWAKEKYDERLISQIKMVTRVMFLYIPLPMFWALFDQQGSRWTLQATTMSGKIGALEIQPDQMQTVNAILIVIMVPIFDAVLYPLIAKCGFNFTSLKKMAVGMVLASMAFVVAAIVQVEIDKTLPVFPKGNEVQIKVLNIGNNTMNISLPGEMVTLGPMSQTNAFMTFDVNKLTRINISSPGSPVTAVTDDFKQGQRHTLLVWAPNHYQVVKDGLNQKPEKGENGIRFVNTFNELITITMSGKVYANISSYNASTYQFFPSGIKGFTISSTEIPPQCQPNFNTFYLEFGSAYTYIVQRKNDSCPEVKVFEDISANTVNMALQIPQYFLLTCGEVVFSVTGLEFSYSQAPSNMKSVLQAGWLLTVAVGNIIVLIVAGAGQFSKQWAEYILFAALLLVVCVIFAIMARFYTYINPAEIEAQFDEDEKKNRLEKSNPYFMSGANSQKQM
In short: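 HeLa cells transduced with hPepT1-carrying adenovirus and used two days post-infection; non-transfected HeLa cells served as control. Cells were washed with pH 6.0 uptake buffer, then exposed to test compound (1mM) in uptake buffer at 37°C for 45 min and washed ice-cold. They were extracted in methanol:water (50:50) for 1 h at room temperature, and the supernatant was filtered and quantified by LC-MS. Sample protein was measured by DC assay against a BSA standard.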

rat gut wall = assay: In situ single-pass intestinal perfusion in rats; type: in vivo; conditions: pH 5.5, n=4, metoprolol co-perfused as reference
In short: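 Fasted (12–18 h) male Wistar rats (250–280 g), ketamine-xylazine im. ~10 cm jejunal, mid-intestinal or ileal segment cannulated and perfused at 0.18 ml/min with pH 5.5 MES buffer, 290 mosm/l, containing phenol red and metoprolol. Drug concentration = highest oral dose/250 ml. After 1 h to steady state, outlet sampled every 10 min for 1 h; HPLC. Peff by plug-flow model, water-flux corrected, R 0.2 cm.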

[1] = cited from earlier work

| Structure (SMILES) | Uptake in HeLa/hPepT1 cells compared to non-transfected HeLa cells (hPepT1) | Effective permeability (Peff), in words (rat gut wall) | Absolute oral availability [1] |
| --- | --- | --- | --- |
| CC(C)[C@H](N)C(=O)OCCOCn1cnc2c(=O)[nH]c(N)nc21 [Valacyclovir] | ~ 5 fold | – | – |
| CC(=O)N[C@H]1[C@H]([C@H](O)[C@H](O)CO)OC(C(=O)O)=C[C@@H]1N=C(N)N [Zanamivir] | – | absolutely no permeability | approximately 2% |
